In ChEMBL document CHEMBL4689842, “EUbOPEN Chemogenomics Library wave 1” (2021):

Tested on: HEK-293T
Assay: Multiplex assay against HEK293T;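 for Population Tubulin-Different-Phenotype (%): share of the cells with healthy nuclei that show this phenotype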
Format: toxicity, cell-based
Conditions: human
In short: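 Hoechst33342, BioTracker Green Microtubule Cytoskeleton Dye, MitoTracker Red and Annexin V Alexa Fluor 680 were added to live cells at seeding, and imaging on a CQ1 microscope at 37°C and 5% CO2 followed compound addition. Gating by CellPathfinder machine learning separated cells into Hoechst high-intensity objects or normal cells, then normal cells into healthy, pyknosed or fragmented nuclei, then pyknosed cells into mitotic or apoptotic. Per cents of healthy-nucleus cells are reported for the tubulin, mitochondrial-mass and membrane-permeability phenotypes.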

[1] = 12 h, 1 µM, compound concentration 1 uM, replicate 1
[2] = 12 h, 1 µM, compound concentration 1 uM, replicate 2
[3] = 12 h, 10 µM, compound concentration 10 uM, replicate 1
[4] = 12 h, 10 µM, compound concentration 10 uM, replicate 2
[5] = 24 h, 1 µM, compound concentration 1 uM, replicate 1
[6] = 24 h, 1 µM, compound concentration 1 uM, replicate 2
[7] = 24 h, 10 µM, compound concentration 10 uM, replicate 1
[8] = 24 h, 10 µM, compound concentration 10 uM, replicate 2
[9] = 48 h, 1 µM, compound concentration 1 uM, replicate 1
[10] = 48 h, 1 µM, compound concentration 1 uM, replicate 2
[11] = 48 h, 10 µM, compound concentration 10 uM, replicate 1
[12] = 48 h, 10 µM, compound concentration 10 uM, replicate 2

Structure (SMILES): Cl.O=C(O)c1cc(-c2ccc(C3CCNCC3)cc2)c2ccc(-c3ccc(C(F)(F)F)cc3)cc2c1
- Population Apoptotic (%) [1]: 43%
- Population Fragmented Nuclei (%) [1]: 17%
- Population Healthy Nuclei (%) [1]: 21%
- Population Hoechst High Intensity Objects (%) [1]: 19%
- Population Membrane Permeable-Phenotype (%) [1]: 0%
- Population Mitochondria Different-Phenotype (%) [1]: 76%
- Population Mitotic Cells (%) [1]: 56%
- Population Normal (%) [1]: 80%
- Population Pyknosed Nuclei (%) [1]: 61%
- Population Tubulin-Different-Phenotype (%) [1]: 36%
- Total Cell Count [1]: 147
- Population Apoptotic (%) [2]: 6%
- Population Fragmented Nuclei (%) [2]: 8%
- Population Healthy Nuclei (%) [2]: 38%
- Population Hoechst High Intensity Objects (%) [2]: 6%
- Population Membrane Permeable-Phenotype (%) [2]: 7%
- Population Mitochondria Different-Phenotype (%) [2]: 9%
- Population Mitotic Cells (%) [2]: 93%
- Population Normal (%) [2]: 93%
- Population Pyknosed Nuclei (%) [2]: 52%
- Population Tubulin-Different-Phenotype (%) [2]: 4%
- Total Cell Count [2]: 178
- Population Apoptotic (%) [3]: 62%
- Population Fragmented Nuclei (%) [3]: 16%
- Population Healthy Nuclei (%) [3]: 20%
- Population Hoechst High Intensity Objects (%) [3]: 10%
- Population Membrane Permeable-Phenotype (%) [3]: 3%
- Population Mitochondria Different-Phenotype (%) [3]: 80%
- Population Mitotic Cells (%) [3]: 37%
- Population Normal (%) [3]: 89%
- Population Pyknosed Nuclei (%) [3]: 62%
- Population Tubulin-Different-Phenotype (%) [3]: 49%
- Total Cell Count [3]: 305
- Population Apoptotic (%) [4]: 64%
- Population Fragmented Nuclei (%) [4]: 8%
- Population Healthy Nuclei (%) [4]: 16%
- Population Hoechst High Intensity Objects (%) [4]: 16%
- Population Membrane Permeable-Phenotype (%) [4]: 20%
- Population Mitochondria Different-Phenotype (%) [4]: 66%
- Population Mitotic Cells (%) [4]: 35%
- Population Normal (%) [4]: 83%
- Population Pyknosed Nuclei (%) [4]: 75%
- Population Tubulin-Different-Phenotype (%) [4]: 66%
- Total Cell Count [4]: 111
- Population Apoptotic (%) [5]: 43%
- Population Fragmented Nuclei (%) [5]: 14%
- Population Healthy Nuclei (%) [5]: 33%
- Population Hoechst High Intensity Objects (%) [5]: 22%
- Population Membrane Permeable-Phenotype (%) [5]: 2%
- Population Mitochondria Different-Phenotype (%) [5]: 59%
- Population Mitotic Cells (%) [5]: 56%
- Population Normal (%) [5]: 77%
- Population Pyknosed Nuclei (%) [5]: 51%
- Population Tubulin-Different-Phenotype (%) [5]: 28%
- Total Cell Count [5]: 160
- Population Apoptotic (%) [6]: 9%
- Population Fragmented Nuclei (%) [6]: 8%
- Population Healthy Nuclei (%) [6]: 72%
- Population Hoechst High Intensity Objects (%) [6]: 4%
- Population Membrane Permeable-Phenotype (%) [6]: 4%
- Population Mitochondria Different-Phenotype (%) [6]: 11%
- Population Mitotic Cells (%) [6]: 90%
- Population Normal (%) [6]: 95%
- Population Pyknosed Nuclei (%) [6]: 19%
- Population Tubulin-Different-Phenotype (%) [6]: 9%
- Total Cell Count [6]: 236
- Population Apoptotic (%) [7]: 66%
- Population Fragmented Nuclei (%) [7]: 20%
- Population Healthy Nuclei (%) [7]: 18%
- Population Hoechst High Intensity Objects (%) [7]: 16%
- Population Membrane Permeable-Phenotype (%) [7]: 4%
- Population Mitochondria Different-Phenotype (%) [7]: 78%
- Population Mitotic Cells (%) [7]: 34%
- Population Normal (%) [7]: 83%
- Population Pyknosed Nuclei (%) [7]: 60%
- Population Tubulin-Different-Phenotype (%) [7]: 57%
- Total Cell Count [7]: 297
- Population Apoptotic (%) [8]: 60%
- Population Fragmented Nuclei (%) [8]: 11%
- Population Healthy Nuclei (%) [8]: 16%
- Population Hoechst High Intensity Objects (%) [8]: 28%
- Population Membrane Permeable-Phenotype (%) [8]: 0%
- Population Mitochondria Different-Phenotype (%) [8]: 61%
- Population Mitotic Cells (%) [8]: 39%
- Population Normal (%) [8]: 71%
- Population Pyknosed Nuclei (%) [8]: 72%
- Population Tubulin-Different-Phenotype (%) [8]: 76%
- Total Cell Count [8]: 112
- Population Apoptotic (%) [9]: 38%
- Population Fragmented Nuclei (%) [9]: 25%
- Population Healthy Nuclei (%) [9]: 27%
- Population Hoechst High Intensity Objects (%) [9]: 21%
- Population Membrane Permeable-Phenotype (%) [9]: 2%
- Population Mitochondria Different-Phenotype (%) [9]: 25%
- Population Mitotic Cells (%) [9]: 61%
- Population Normal (%) [9]: 78%
- Population Pyknosed Nuclei (%) [9]: 47%
- Population Tubulin-Different-Phenotype (%) [9]: 19%
- Total Cell Count [9]: 166
- Population Apoptotic (%) [10]: 8%
- Population Fragmented Nuclei (%) [10]: 4%
- Population Healthy Nuclei (%) [10]: 82%
- Population Hoechst High Intensity Objects (%) [10]: 2%
- Population Membrane Permeable-Phenotype (%) [10]: 4%
- Population Mitochondria Different-Phenotype (%) [10]: 1%
- Population Mitotic Cells (%) [10]: 92%
- Population Normal (%) [10]: 97%
- Population Pyknosed Nuclei (%) [10]: 13%
- Population Tubulin-Different-Phenotype (%) [10]: 9%
- Total Cell Count [10]: 390
- Population Apoptotic (%) [11]: 60%
- Population Fragmented Nuclei (%) [11]: 34%
- Population Healthy Nuclei (%) [11]: 7%
- Population Hoechst High Intensity Objects (%) [11]: 21%
- Population Membrane Permeable-Phenotype (%) [11]: 0%
- Population Mitochondria Different-Phenotype (%) [11]: 89%
- Population Mitotic Cells (%) [11]: 39%
- Population Normal (%) [11]: 78%
- Population Pyknosed Nuclei (%) [11]: 58%
- Population Tubulin-Different-Phenotype (%) [11]: 78%
- Total Cell Count [11]: 314
- Population Apoptotic (%) [12]: 40%
- Population Fragmented Nuclei (%) [12]: 13%
- Population Healthy Nuclei (%) [12]: 23%
- Population Hoechst High Intensity Objects (%) [12]: 27%
- Population Membrane Permeable-Phenotype (%) [12]: 20%
- Population Mitochondria Different-Phenotype (%) [12]: 30%
- Population Mitotic Cells (%) [12]: 59%
- Population Normal (%) [12]: 72%
- Population Pyknosed Nuclei (%) [12]: 62%
- Population Tubulin-Different-Phenotype (%) [12]: 95%
- Total Cell Count [12]: 119
